# Assay results as given in ChEMBL document CHEMBL1125183, “3-Hydroxy-3-methylglutaryl-coenzyme a reductase inhibitors. 7. Modification of the hexahydronaphthalene moiety of simvastatin: 5-oxygenated and 5-oxa derivatives” (J Med Chem, 1991).
# Assays:
# [1] = Relative potency with respect to compactin; format: ADME
# [2] = molecular target: T1, 3-hydroxy-3-methylglutaryl-coenzyme A reductase (Rattus norvegicus, UniProt P51639); experiment: In vitro ability to inhibit solubilized, partially purified, rat liver HMG-CoA reductase
# T1 sequence (P51639 whole entry): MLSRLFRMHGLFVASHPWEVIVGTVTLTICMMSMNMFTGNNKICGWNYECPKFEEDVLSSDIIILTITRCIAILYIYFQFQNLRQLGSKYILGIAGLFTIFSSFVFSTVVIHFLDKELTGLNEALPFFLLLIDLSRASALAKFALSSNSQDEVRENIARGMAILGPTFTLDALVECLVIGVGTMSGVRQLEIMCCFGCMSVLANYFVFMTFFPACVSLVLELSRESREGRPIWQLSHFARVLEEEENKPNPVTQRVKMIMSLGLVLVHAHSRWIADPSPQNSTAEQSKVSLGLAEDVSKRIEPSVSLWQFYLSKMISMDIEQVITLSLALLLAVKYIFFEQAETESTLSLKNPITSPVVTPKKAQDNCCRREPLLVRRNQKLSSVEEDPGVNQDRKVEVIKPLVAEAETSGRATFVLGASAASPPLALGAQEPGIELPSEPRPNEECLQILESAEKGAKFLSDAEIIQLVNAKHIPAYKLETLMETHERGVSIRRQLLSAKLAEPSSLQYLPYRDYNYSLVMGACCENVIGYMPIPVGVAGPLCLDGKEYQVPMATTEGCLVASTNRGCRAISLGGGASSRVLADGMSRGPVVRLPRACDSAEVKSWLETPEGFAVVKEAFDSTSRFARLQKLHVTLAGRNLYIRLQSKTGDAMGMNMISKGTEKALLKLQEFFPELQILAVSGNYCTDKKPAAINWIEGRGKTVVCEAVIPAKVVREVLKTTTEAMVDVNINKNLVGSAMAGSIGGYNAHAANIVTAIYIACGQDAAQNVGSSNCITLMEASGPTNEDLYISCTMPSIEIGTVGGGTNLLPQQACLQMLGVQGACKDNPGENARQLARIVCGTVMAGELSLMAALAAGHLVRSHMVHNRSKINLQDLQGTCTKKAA
# Procedure, shortened: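 Enzyme tested as the sodium salt of the dihydroxy carboxylate form, against solubilized, partially purified rat liver HMG-CoA reductase. Conditions follow a procedure the paper cites from earlier work.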
# Rattus norvegicus = species: Rattus norvegicus; experiment: The compound was evaluated for acute inhibition of cholesterol synthesis in rat; percent change of [14C]cholesterol; format: functional
# Procedure, shortened: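 Rats received a single oral dose of 0.45 mg/kg. Synthesis of cholesterol from [14C]acetate was measured at a fixed time after dosing and reported as % change in [14C]cholesterol.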
# Canis familiaris [3] = experiment: Inhibition of cholesterol synthesis in cholestyramine-primed dogs at 4 mg/kg per day dose in Dog 2; format: functional, Canis lupus familiaris
# Procedure, shortened: (§1)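 Male beagles were fed a low-cholesterol semisynthetic diet once daily, with 12 g cholestyramine per day in the diet. Pretreatment plasma cholesterol was established, then one dog per compound received 4 mg/kg mixed into the diet for 21 days and was then crossed over to the lovastatin control at the same dose for 2-3 weeks. Jugular blood was taken twice weekly. Plasma cholesterol was measured colorimetrically (Liebermann-Burchard) after extraction and saponification and reported as % change from the resin-treated state.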
# Canis familiaris [4] = experiment: Inhibition of cholesterol synthesis in cholestyramine-primed dogs at 4 mg/kg per day dose in Dog-1; format: functional, Canis lupus familiaris; procedure, shortened: as §1
# Canis familiaris [5] = experiment: Inhibition of cholesterol synthesis in cholestyramine-primed dogs at 4 mg/kg per day dose in Dog-2; format: functional, Canis lupus familiaris; procedure, shortened: as §1
# Canis familiaris [6] = experiment: Inhibition of cholesterol synthesis in cholestyramine-primed dogs at 4 mg/kg per day dose in Dog-3:; format: functional, Canis lupus familiaris; procedure, shortened: as §1
# Canis familiaris [7] = experiment: Inhibition of cholesterol synthesis in cholestyramine-primed dogs at 4 mg/kg per day dose in Dog-3; format: functional, Canis lupus familiaris; procedure, shortened: as §1
# Canis familiaris [8] = experiment: Inhibition of cholesterol synthesis in cholestyramine-primed dogs at 4 mg/kg per day dose in Dog 1; format: functional, Canis lupus familiaris; procedure, shortened: as §1
SMILES,Relative potency [1],IC50 [2],Change (Rattus norvegicus),further results
CCC(C)(C)C(=O)O[C@H]1C[C@@H](C)[C@@H](OCCc2ccccc2)[C@@H]2CC[C@H](C)[C@H](CC[C@@H]3C[C@@H](O)CC(=O)O3)C12 (some centres not stated),300,6 nM,-39%,
CCC(C)(C)C(=O)O[C@H]1C[C@H](C)[C@H](O)[C@@H]2CC[C@H](C)[C@H](CC[C@@H]3C[C@@H](O)CC(=O)O3)C12 (some centres not stated),11.1,269 nM,,
CCC(C)(C)C(=O)O[C@@H](C[C@@H](C)CO)C1[C@H](O)CC[C@H](C)[C@@H]1CC[C@@H]1C[C@@H](O)CC(=O)O1 (some centres not stated),0.5,2800 nM,,
CC[C@H](C)C(=O)O[C@H]1C[C@@H](C)C=C2C=C[C@H](C)[C@H](CC[C@@H]3C[C@@H](O)CC(=O)O3)C21 (some centres not stated),,,,Change (Canis familiaris [4]): 25%; Change (Canis familiaris [5]): 38%; Change (Canis familiaris [6]): 25%
C=C(C)C[C@H](OC(=O)C(C)(C)CC)C1[C@H](O)CC[C@H](C)[C@@H]1CC[C@@H]1C[C@@H](O)CC(=O)O1 (some centres not stated),0.9,1700 nM,,
CCC(C)(C)C(=O)O[C@H]1C[C@@H](C)[C@@H](O)[C@@H]2CC[C@H](C)[C@H](CC[C@@H]3C[C@@H](O)CC(=O)O3)C12 (some centres not stated),73,40.8 nM,-37%,Change (Canis familiaris [7]): 19%
CCC(C)(C)C(=O)O[C@H]1C[C@H](C)C(=O)[C@@H]2CC[C@H](C)[C@H](CC[C@@H]3C[C@@H](O)CC(=O)O3)C12 (some centres not stated),63,59 nM,-68%,
CCC(C)(C)C(=O)O[C@H]1CC(C)(C)O[C@@H]2CC[C@H](C)[C@H](CC[C@@H]3C[C@@H](O)CC(=O)O3)C12 (some centres not stated),70,35 nM,-67%,Change (Canis familiaris [8]): 20%

# The next lines start with results.
Relative potency [1],IC50 [2],SMILES,Change (Rattus norvegicus),further results
138,13 nM,CCC(C)(C)C(=O)O[C@H]1C[C@@H](C)CC2CC[C@H](C)[C@H](CC[C@@H]3C[C@@H](O)CC(=O)O3)C21 (some centres not stated),,
125,34 nM,CCC(C)(C)C(=O)O[C@H]1C[C@@H](C)C(=O)[C@@H]2CC[C@H](C)[C@H](CC[C@@H]3C[C@@H](O)CC(=O)O3)C12 (some centres not stated),-56%,
280,6 nM,CCC(C)(C)C(=O)O[C@H]1C[C@](C)(CSc2ccccc2)O[C@@H]2CC[C@H](C)[C@H](CC[C@@H]3C[C@@H](O)CC(=O)O3)C12 (some centres not stated),0%,
61,48.6 nM,CCC(C)(C)C(=O)O[C@H]1C[C@H](C)[C@@H](O)[C@@H]2CC[C@H](C)[C@H](CC[C@@H]3C[C@@H](O)CC(=O)O3)C12 (some centres not stated),-54%,Change (Canis familiaris [3]): 34%
94,16 nM,CCC(C)(C)C(=O)O[C@H]1C[C@@H](C)[C@@H](OC(=O)N(Cc2ccccc2)Cc2ccccc2)[C@@H]2CC[C@H](C)[C@H](CC[C@@H]3C[C@@H](O)CC(=O)O3)C12 (some centres not stated),-4%,
258,6.6 nM,CCC(C)(C)C(=O)O[C@H]1C[C@@](C)(CSc2ccccc2)O[C@@H]2CC[C@H](C)[C@H](CC[C@@H]3C[C@@H](O)CC(=O)O3)C12 (some centres not stated),-34%,
360,5 nM,CCC(C)(C)C(=O)O[C@H]1C[C@@H](C)[C@@H](OC(=O)NCc2ccccc2)[C@@H]2CC[C@H](C)[C@H](CC[C@@H]3C[C@@H](O)CC(=O)O3)C12 (some centres not stated),-27%,
300,6 nM,CCC(C)(C)C(=O)O[C@H]1C[C@@H](C)[C@@H](OP(=O)(c2ccccc2)c2ccccc2)[C@@H]2CC[C@H](C)[C@H](CC[C@@H]3C[C@@H](O)CC(=O)O3)C12 (some centres not stated),-27%,
